# Source: ChEMBL document CHEMBL4376873, “Systematic Investigation of Lipophilicity Modulation by Aliphatic Fluorination Motifs” (J Med Chem, 2020)
# How the values were obtained:
# [1] = target: Voltage-gated inwardly rectifying potassium channel KCNH2 (Homo sapiens, UniProt Q12809); assay: Inhibition of human ERG assessed as reduction in channel tail current by plate-based planar patch clamp assay
# [2] = Solubility of compound in aqueous phosphate buffer at pH 7.4 after 24 hrs at 25 degC; format: physicochemical
# [3] = Intrinsic clearance in human liver microsomes; format: ADME, Microsome; details: read-out: CLH
# Procedure, shortened: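 Metabolic turnover rate in human microsomes, compound added from DMSO stock; reported in μL/min/mg.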
# [4] = Lipophilicity, logP of the compound by 19F NMR-based method; details: octanol/water
# [5] = Lipophilicity, logD of the compound at 7.4 by the shake flask method; format: physicochemical; details: octanol/water, pH 7.4
# Procedure, shortened: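 Shake-flask partitioning at pH 7.4 (routine AstraZeneca method); concentrations determined by UV detection.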
# [6] = Intrinsic clearance in rat hepatocytes assessed per million cells; format: ADME, cell-based, Hepatocyte; details: read-out: CLH
# Procedure, shortened: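 Isolated rat hepatocytes diluted to 1x10⁶ cells/mL, compound added from DMSO stock; metabolism rate expressed as μL/min/10⁶ cells.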
# [7] = Fraction unbound in 10% human plasma by equilibrium dialysis; format: ADME, cell-free
# Procedure, shortened: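 Equilibrium dialysis in 10% human plasma, compound added from DMSO stock; fraction unbound determined.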
# Sequence of Voltage-gated inwardly rectifying potassium channel KCNH2 (Q12809 whole entry): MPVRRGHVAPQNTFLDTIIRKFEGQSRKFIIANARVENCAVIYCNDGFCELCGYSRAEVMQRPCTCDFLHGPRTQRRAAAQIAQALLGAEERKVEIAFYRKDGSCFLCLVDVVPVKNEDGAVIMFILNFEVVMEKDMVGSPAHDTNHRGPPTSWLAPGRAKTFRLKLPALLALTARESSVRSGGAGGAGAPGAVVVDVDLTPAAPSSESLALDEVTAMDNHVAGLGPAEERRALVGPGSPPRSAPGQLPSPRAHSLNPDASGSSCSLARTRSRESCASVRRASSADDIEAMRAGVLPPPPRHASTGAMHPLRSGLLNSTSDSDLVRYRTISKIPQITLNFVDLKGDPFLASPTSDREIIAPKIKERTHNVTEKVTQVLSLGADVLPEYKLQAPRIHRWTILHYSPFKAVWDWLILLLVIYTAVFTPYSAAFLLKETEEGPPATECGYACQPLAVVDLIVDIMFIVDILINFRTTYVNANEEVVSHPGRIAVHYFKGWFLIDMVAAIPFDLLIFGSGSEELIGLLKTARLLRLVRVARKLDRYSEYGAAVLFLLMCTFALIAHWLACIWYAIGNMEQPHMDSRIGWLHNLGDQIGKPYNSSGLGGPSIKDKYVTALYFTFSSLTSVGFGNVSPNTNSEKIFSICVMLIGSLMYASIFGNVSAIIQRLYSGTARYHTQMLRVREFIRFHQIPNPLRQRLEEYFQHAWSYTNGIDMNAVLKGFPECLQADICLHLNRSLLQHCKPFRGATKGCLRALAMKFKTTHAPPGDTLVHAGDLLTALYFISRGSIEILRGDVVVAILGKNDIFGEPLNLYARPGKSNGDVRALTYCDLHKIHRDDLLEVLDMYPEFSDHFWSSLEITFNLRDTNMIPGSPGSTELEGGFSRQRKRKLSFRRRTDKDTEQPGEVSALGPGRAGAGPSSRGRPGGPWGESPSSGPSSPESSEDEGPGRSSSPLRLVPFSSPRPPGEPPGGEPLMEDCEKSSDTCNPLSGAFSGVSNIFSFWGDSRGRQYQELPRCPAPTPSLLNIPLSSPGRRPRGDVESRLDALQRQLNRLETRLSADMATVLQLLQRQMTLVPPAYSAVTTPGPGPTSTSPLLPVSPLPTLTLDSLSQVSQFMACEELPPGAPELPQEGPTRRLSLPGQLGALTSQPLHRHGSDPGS
Compound,logP [4],also measured
CCCCCOc1cccc(CCNCC(=O)N(C)C)c1.Cl,–,IC50 [1]: 1.8 µM; solubility at 24 h [2]: 779 µM
CCCCOc1cccc(CCNCC(=O)N(C)C)c1.Cl,–,IC50 [1]: 9.4 µM; solubility at 24 h [2]: 782 µM
CN(C)C(=O)CNCCc1cccc(OCCCC(C)(F)F)c1.Cl,–,IC50 [1]: 7.6 µM; microsomal CLint [3]: 7 µL/min/mg; solubility at 24 h [2]: 1000 µM
CN(C)C(=O)CNCCc1cccc(OCC(F)(F)C(F)(F)C(F)(F)F)c1,2.5,–
OCCC(F)(F)CC(F)(F)F,1.12,–
OCCCC(F)CF (stereo not given),0.11,–
CCCC(O)CF (stereo not given),0.74,–
FC(F)(F)CCOc1ccc2[nH]ccc2c1,2.8,–
CC(F)(F)COc1ccc2[nH]ccc2c1,2.7,–
OCCCF,-0.26,–
OCCCCF,0.09,–
CN(C)C(=O)CNCCc1cccc(OCCCC(F)(F)F)c1.Cl,–,logD [5]: 1.9; hepatocyte CLint [6]: 52 µL/min/1e6 cells; fraction unbound [7]: 0.47; microsomal CLint [3]: < 3 µL/min/mg; solubility at 24 h [2]: 900 µM
CC(O)CCCF (stereo not given),0.42,–
CCCCc1c[nH]c2ccccc12,3.7,–
OCC(F)(F)C(F)(F)C(F)(F)C(F)F,1.89,–
OCCCC(F)(F)CF,0.58,–
OCCC(F)CF (stereo not given),-0.12,–
OCCC(F)(F)CF,0.27,–
OCCC(F)(F)C(F)(F)C(F)(F)F,2.1,–
CN(C)C(=O)CNCCc1cccc(OCCCCC(F)(F)F)c1.Cl,–,logD [5]: 2.3; IC50 [1]: 9.6 µM; hepatocyte CLint [6]: 105 µL/min/1e6 cells; fraction unbound [7]: 0.28; microsomal CLint [3]: 10 µL/min/mg; solubility at 24 h [2]: > 1000 µM
FCCCOc1ccc2[nH]ccc2c1,2.5,–
CN(C)C(=O)CNCCc1cccc(OCCCC(F)(F)CF)c1.Cl,–,logD [5]: 1.6; IC50 [1]: 15 µM; hepatocyte CLint [6]: 34 µL/min/1e6 cells; fraction unbound [7]: 0.47; microsomal CLint [3]: < 3 µL/min/mg; solubility at 24 h [2]: 870 µM
OCC(F)(F)CC(F)(F)F,1.04,–
CCCOc1ccc2[nH]ccc2c1,2.9,–
CCCCOc1cccc(CCNCC(=O)N(C)C)c1 [EVENAMIDE],1.8,–
OCC(F)(F)F [TRIFLUOROETHANOL],0.36,–

# More lines, main results first:
logP [4],Compound,also measured
1.6,CN(C)C(=O)CNCCc1cccc(OCC(F)(F)C(C)(F)F)c1,–
1.1,CN(C)C(=O)CNCCc1cccc(OCCC(C)(F)F)c1,–
1.04,CCC(F)(F)C(C)O (stereo not given),–
0.84,OCCC(F)CC(F)(F)F (stereo not given),–
1.25,CCCC(F)(F)CO,–
0.52,OCCCC(F)C(F)F (stereo not given),–
-0.29,OCC(F)F,–
2.8,CC(F)[C@H](F)CCc1c[nH]c2ccccc12 (stereo not given in full),–
0.29,OCCC(F)C(F)F (stereo not given),–
0.29,OCCCC(F)F,–
0.92,CCC(F)(F)CCO,–
2.7,FCC(F)[C@H](F)Cc1c[nH]c2ccccc12 (stereo not given in full),–
0.75,CCC(F)CCO (stereo not given),–
0.04,OCCC(F)F,–
0.34,CC(F)(F)CCO,–
0.67,CCC(F)(F)CO,–

logP [4],Compound,also measured
0.66,OCCC(F)(F)C(F)F,–
0.87,CC(F)(F)C(F)(F)CO,–
1.53,OCC(F)(F)C(F)C(F)(F)F (stereo not given),–
1.22,OCCCC(F)C(F)(F)F (stereo not given),–
2.6,FC(F)CCOc1ccc2[nH]ccc2c1,–
0.64,CC(O)CCC(F)F (stereo not given),–
0.02,CC(=O)N1CCC[C@H]1C(=O)OCC(F)F,–
1.14,CCCC(O)C(F)F (stereo not given),–
0.6,OCC(F)CC(F)(F)F (stereo not given),–
2.3,FCC(F)COc1ccc2[nH]ccc2c1 (stereo not given),–
0.26,CCC(F)CO (stereo not given),–
0,CCOC(=O)[C@@H]1CCCN1C(C)=O,–
0.66,OCCCCC(F)F,–
0.68,CC[C@H](F)[C@H](C)O (racemic),–
0.68,CC[C@@H](F)[C@H](C)O (racemic),–
